Source: the M2OR odorant receptor database
Substitutions are numbered along the chain they refer to.

Tests used:
Conditions in all cases: stereoisomer not certain
OR5F1 (Homo sapiens) = target: T1, OR5F1 (Homo sapiens) (UniProt O95221)
T1 sequence (whole entry): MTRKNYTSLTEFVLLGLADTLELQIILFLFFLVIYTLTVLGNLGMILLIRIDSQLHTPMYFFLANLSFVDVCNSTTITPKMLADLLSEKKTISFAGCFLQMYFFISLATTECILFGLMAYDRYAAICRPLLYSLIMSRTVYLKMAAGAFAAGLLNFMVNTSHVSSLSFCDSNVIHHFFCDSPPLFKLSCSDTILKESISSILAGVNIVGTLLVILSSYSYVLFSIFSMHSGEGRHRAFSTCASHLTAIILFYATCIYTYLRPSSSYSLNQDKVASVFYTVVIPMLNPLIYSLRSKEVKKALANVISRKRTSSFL
Procedure, shortened: (§1)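 Transient luciferase assays in mammalian cell lines were common, though methods varied by source. The values come from published papers and their supplementary material, with extra details from the original authors when needed. Responsive refers to a measured signal the original authors judged statistically different from baseline, and non-responsive (inactive) to the remainder.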

OR5H1 (Homo sapiens) = target: T2, OR5H1 (Homo sapiens) (UniProt A6NKK0)
T2 sequence (whole entry): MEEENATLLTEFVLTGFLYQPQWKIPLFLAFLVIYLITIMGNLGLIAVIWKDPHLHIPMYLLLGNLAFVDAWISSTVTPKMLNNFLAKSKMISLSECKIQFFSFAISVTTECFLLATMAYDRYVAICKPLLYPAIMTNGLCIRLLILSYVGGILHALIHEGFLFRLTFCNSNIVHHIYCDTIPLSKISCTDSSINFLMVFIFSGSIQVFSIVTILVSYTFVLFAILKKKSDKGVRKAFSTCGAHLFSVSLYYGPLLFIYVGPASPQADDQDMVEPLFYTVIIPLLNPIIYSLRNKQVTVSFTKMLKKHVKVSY
Procedure, shortened: as §1

OR5H14 (Homo sapiens) = target: T3, OR5H14 (Homo sapiens) (UniProt A6NHG9)
T3 sequence (whole entry): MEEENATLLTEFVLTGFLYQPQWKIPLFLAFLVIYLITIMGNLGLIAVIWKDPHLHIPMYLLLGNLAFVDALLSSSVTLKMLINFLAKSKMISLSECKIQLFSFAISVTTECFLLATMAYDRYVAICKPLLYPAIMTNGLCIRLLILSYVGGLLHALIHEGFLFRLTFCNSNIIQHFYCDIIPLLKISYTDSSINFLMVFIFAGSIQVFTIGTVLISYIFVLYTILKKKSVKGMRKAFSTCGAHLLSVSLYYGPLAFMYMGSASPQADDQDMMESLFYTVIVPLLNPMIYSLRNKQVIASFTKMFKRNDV
Procedure, shortened: as §1

OR5H15 (Homo sapiens) = target: T4, OR5H15 (Homo sapiens) (UniProt A6NDH6)
T4 sequence (whole entry): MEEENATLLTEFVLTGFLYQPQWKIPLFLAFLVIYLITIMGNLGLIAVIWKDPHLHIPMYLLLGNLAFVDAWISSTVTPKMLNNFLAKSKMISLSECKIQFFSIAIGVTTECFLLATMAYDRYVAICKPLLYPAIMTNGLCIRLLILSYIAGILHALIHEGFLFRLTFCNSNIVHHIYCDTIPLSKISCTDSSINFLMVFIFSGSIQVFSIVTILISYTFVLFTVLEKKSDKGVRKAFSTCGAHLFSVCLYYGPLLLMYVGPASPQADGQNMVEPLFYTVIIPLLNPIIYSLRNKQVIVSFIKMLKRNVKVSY
Procedure, shortened: as §1

OR5H2 = system: T5, OR5H2
T5 sequence (whole entry): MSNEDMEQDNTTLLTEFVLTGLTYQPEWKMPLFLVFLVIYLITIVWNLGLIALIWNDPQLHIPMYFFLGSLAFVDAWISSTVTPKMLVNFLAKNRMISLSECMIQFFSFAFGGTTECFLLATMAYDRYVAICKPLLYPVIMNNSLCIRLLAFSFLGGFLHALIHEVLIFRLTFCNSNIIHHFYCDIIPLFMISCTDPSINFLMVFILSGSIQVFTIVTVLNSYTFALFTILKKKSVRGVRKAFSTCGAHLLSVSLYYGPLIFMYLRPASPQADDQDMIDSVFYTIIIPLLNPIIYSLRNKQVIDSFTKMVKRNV
Procedure, shortened: as §1

OR5H6 (Homo sapiens) = target: T6, OR5H6 (Homo sapiens) (UniProt Q8NGV6)
T6 sequence (whole entry): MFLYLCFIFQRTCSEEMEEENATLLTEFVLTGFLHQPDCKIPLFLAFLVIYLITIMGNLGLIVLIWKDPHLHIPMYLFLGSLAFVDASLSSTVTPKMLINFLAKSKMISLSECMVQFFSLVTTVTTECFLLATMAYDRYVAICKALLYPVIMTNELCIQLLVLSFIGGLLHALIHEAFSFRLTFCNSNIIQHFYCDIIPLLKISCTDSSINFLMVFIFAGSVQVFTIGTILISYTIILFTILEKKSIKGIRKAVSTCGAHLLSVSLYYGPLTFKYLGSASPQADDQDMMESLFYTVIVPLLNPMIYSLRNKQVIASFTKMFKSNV
Procedure, shortened: as §1

OR5J2 (Homo sapiens) = target: T7, OR5J2 (Homo sapiens) (UniProt Q8NH18)
T7 sequence (whole entry): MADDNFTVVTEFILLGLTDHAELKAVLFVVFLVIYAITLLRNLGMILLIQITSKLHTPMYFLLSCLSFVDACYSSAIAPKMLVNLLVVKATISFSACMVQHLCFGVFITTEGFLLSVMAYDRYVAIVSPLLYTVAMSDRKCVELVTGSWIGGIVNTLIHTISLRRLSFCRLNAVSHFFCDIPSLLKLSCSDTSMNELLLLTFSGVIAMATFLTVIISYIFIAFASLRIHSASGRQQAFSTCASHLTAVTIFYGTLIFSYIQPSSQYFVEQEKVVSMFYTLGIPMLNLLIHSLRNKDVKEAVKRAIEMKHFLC
Procedure, shortened: as §1

OR5K1 (Homo sapiens) = target: T8, OR5K1 (Homo sapiens) (UniProt Q8NHB7)
T8 sequence (whole entry): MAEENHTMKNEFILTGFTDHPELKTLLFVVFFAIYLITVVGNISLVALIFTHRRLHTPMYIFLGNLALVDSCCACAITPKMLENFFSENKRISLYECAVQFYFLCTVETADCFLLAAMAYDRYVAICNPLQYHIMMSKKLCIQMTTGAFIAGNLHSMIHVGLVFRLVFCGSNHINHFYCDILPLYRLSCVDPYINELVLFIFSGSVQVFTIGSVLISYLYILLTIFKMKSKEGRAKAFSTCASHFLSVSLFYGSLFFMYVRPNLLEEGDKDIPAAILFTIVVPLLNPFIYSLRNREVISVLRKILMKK
Procedure, shortened: as §1

OR5K2 (Homo sapiens) = target: T9, OR5K2 (Homo sapiens) (UniProt Q8NHB8)
T9 sequence (whole entry): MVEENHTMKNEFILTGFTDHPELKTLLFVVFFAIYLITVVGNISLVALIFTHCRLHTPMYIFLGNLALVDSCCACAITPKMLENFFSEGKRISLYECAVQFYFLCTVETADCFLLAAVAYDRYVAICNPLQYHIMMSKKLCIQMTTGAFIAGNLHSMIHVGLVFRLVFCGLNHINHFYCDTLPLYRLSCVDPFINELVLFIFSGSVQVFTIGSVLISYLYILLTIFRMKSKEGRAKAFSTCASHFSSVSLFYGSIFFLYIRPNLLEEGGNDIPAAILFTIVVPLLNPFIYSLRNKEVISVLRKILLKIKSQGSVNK
Procedure, shortened: as §1

OR5DG A156T = system: T10, OR5DG A156T
T10 sequence (whole entry): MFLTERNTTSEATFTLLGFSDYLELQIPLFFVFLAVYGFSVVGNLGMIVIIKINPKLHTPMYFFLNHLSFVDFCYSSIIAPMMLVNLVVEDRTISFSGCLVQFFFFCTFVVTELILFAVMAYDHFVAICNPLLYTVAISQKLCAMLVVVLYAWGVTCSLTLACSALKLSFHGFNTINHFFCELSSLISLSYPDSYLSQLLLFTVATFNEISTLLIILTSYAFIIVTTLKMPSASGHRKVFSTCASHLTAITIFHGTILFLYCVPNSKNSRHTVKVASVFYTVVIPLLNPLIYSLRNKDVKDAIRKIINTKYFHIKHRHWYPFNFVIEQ
Procedure, shortened: as §1

OR5DI = system: T11, OR5DI
T11 sequence (whole entry): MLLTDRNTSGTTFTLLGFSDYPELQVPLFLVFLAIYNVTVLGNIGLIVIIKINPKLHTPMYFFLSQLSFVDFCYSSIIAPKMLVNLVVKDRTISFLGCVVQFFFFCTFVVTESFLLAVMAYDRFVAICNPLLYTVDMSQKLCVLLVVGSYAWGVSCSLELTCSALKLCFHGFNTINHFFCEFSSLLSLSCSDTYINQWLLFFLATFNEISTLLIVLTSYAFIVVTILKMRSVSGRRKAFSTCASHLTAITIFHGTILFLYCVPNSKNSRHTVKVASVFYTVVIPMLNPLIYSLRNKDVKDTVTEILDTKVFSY
Procedure, shortened: as §1

OR5F1 = system: T12, OR5F1
T12 sequence (whole entry): T1 sequence (whole entry) with S294N
Procedure, shortened: as §1

OR5H1 F17L A30T H56Q = system: T13, OR5H1 F17L A30T H56Q
T13 sequence (whole entry): T2 sequence (whole entry) with F17L, A30T, H56Q
Procedure, shortened: as §1

OR5H1 T181N = system: T14, OR5H1 T181N
T14 sequence (whole entry): T2 sequence (whole entry) with T181N
Procedure, shortened: as §1

OR5H1 = system: T15, OR5H1
T15 sequence (whole entry): T2 sequence (whole entry) with I153L, T181I
Procedure, shortened: as §1

OR5I1 (Homo sapiens) = target: T16, OR5I1 (Homo sapiens) (UniProt Q13606)
T16 sequence (whole entry): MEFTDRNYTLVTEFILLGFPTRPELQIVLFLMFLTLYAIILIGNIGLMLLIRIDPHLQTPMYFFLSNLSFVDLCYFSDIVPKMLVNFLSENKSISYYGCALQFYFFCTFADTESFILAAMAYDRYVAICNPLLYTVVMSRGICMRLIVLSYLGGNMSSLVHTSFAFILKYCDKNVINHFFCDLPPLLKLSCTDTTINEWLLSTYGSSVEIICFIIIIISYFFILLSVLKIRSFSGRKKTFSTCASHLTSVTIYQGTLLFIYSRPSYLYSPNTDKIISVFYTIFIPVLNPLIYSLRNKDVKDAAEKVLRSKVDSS
Procedure, shortened: as §1

OR5K2 L197M = system: T17, OR5K2 L197M
T17 sequence (whole entry): T9 sequence (whole entry) with L197M
Procedure, shortened: as §1

Measured: odorant receptor agonist call;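 also: active if original authors judged signal statistically different from baseline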

CCCCCC(=O)C(C)C(C)=O (centres undefined)
inactive: OR5F1 (Homo sapiens) | OR5H1 (Homo sapiens) | OR5H14 (Homo sapiens) | OR5H15 (Homo sapiens) | OR5H2 | OR5H6 (Homo sapiens) | OR5J2 (Homo sapiens) | OR5K1 (Homo sapiens) | OR5K2 (Homo sapiens)

CCCC(S)CCOC(C)=O (centres undefined)
inactive: OR5DG A156T | OR5DI | OR5F1 (Homo sapiens) | OR5F1 | OR5H1 (Homo sapiens) | OR5H1 F17L A30T H56Q | OR5H1 T181N | OR5H14 (Homo sapiens) | OR5H15 (Homo sapiens) | OR5H1 | OR5H2 | OR5H6 (Homo sapiens) | OR5I1 (Homo sapiens) | OR5J2 (Homo sapiens) | OR5K1 (Homo sapiens) | OR5K2 (Homo sapiens) | OR5K2 L197M

CCCCC(=O)O
inactive: OR5K1 (Homo sapiens)

C=Cc1ccc(O)c(OC)c1
inactive: OR5K1 (Homo sapiens)

CCC(C)C=O (centres undefined)
inactive: OR5K1 (Homo sapiens)

CCCCCC=CCCC=O
inactive: OR5K1 (Homo sapiens)

CSSc1ccoc1C
inactive: OR5K1 (Homo sapiens)

C=C(C)c1ccc(C)cc1
inactive: OR5K1 (Homo sapiens)

CSCCCO
inactive: OR5K1 (Homo sapiens)

C=Cc1ccc(O)cc1
inactive: OR5K1 (Homo sapiens)
